Measured values published in publication PMC10438863 (Journal of Enzyme Inhibition and Medicinal Chemistry, 2023).

How the values were obtained:
K562 cell line = test: CCK-8 antiproliferative assay, K562; type: cell-based; details: Homo sapiens, K562, 72 h
Summary of the method: (§1)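 Cells were grown in RPMI-1640 with 10% FBS at 37 °C in 5% CO2. About 3.5 × 10^3 cells/well were seeded, grown 24 h, then given test compound at several concentrations for 72 h in triplicate wells. CCK-8 was added for 2–3 h and OD read at 450 nm to give inhibition rate or IC50. K562 screen: mean of ≥2 independent experiments. Five-line panel: mean ± SD of three.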

A549 = test: CCK-8 antiproliferative assay, A549; type: cell-based; details: Homo sapiens, A549, 72 h, read-out: IC50 (µM) A549
Summary of the method: as §1

Hela = test: CCK-8 antiproliferative assay, Hela; type: cell-based; details: Homo sapiens, HeLa, 72 h, read-out: IC50 (µM) Hela
Summary of the method: as §1

H22 = test: CCK-8 antiproliferative assay, H22; type: cell-based, mouse; details: Mus musculus, H22, 72 h, read-out: IC50 (µM) H22
Summary of the method: as §1

normal cell line HFL-1 = test: CCK-8 assay, normal cell line HFL-1; type: cell-based; details: Homo sapiens, HFL1, 72 h, read-out: IC50 (µM) HFL-1
Summary of the method: as §1

[1] = test system: colchicine binding site on tubulin; test: [3H]-colchicine competition scintillation proximity assay; details: tubulin 1 µM, [3H]-colchicine 5 µM
Summary of the method: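 Competition scintillation proximity assay. Test compound was added to buffer (80 mM PIPES pH 6.8, 1 mM EGTA, 1 mM MgCl2, 10% glycerol, 1 mM GTP) containing tubulin 1 µM, then [3H]-colchicine 5 µM. After 2 h incubation, streptavidin-labelled SPA beads were added and radioactivity counted. Percent inhibition of colchicine binding was reported as mean ± SD of three independent experiments.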

H22 allograft = H22 allograft mice model, in vivo antitumor effect; details: 20 mg/kg i.v. once a day, three weeks, by tumour weight
Summary of the method: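 H22 cells in log phase (1 × 10^7 cells/mL, 0.1 ml) were injected s.c. into the right flank. Tumour size and body weight were recorded every two days. Mice were sacrificed at about 21 days. TGI (%) = (1 − Wt/Wc) × 100, using mean tumour weights.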

With COc1ccc(/C=C\c2cc(OC)c(OC)c(OC)c2)cc1O [CA-4, Combretastatin A-4, reference compound] the IC50 (K562 cell line; read-out: IC50 (µM) K562) was 0.004 ± 0.001 µM, the inhibition at 0.1 µM (K562 cell line; read-out: Inhibition rate (%)) was 88.3% and the inhibition at 1 µM (K562 cell line; read-out: Inhibition rate (%)) was 92%. For the same compound, the IC50 (A549) was 0.032 ± 0.005 µM, the IC50 (Hela) was 0.026 ± 0.006 µM and the IC50 (H22) was 0.01 ± 0.002 µM. For the same compound, the IC50 (normal cell line HFL-1) was 0.139 ± 0.017 µM, the “Inhibition (%) of colchicine binding” value ([1]; compound 1 µM) was 78.55 ± 1.85% and the “Inhibition (%) of colchicine binding” value ([1]; compound 5 µM) was 87.35 ± 1.37%. For the same compound, the “tumour growth inhibition (TGI) value” (H22 allograft) was 59.19%.
